In ChEMBL document CHEMBL1155288, “Novel 1,2,3-thiadiazole derivatives as HIV-1 NNRTIs with improved potency: Synthesis and preliminary SAR studies” (Bioorg Med Chem, 2009):

How the values were obtained:
[1] = tested on: Human immunodeficiency virus 1; test: Antiviral activity against HIV1 3B infected in human MT4 cells after 5 days by MTT assay; assay type: functional, organism-based; settings: Human immunodeficiency virus 1, 3B, MT4, 120 h
Summary of the method: (§1)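 MT-4 cells (6 × 10^5 cells/mL) infected with HIV-1 IIIB or HIV-2 ROD at 100–300 CCID50. Serial fivefold compound dilutions were tested in triplicate wells. Viability was read by MTT reduction at 540 and 690 nm on day 5, using the median OD of three wells. EC50 is the concentration giving 50% protection from viral cytopathic effect.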

[2] = tested on: Human immunodeficiency virus 2; test: Antiviral activity against HIV2 ROD infected in human MT4 cells after 5 days by MTT assay; assay type: functional, organism-based; settings: Human immunodeficiency virus 2, ISOLATE ROD, MT4, 120 h; summary of the method: as §1
[3] = Cytotoxicity against human MT4 cells after 5 days by MTT assay; assay type: cell-based
Summary of the method: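 Mock-infected MT-4 cells (6 × 10^5 cells/mL) received serial fivefold compound dilutions in triplicate wells, run in parallel with the infected series. After 5 days, viability was measured by MTT formazan absorbance at 540 and 690 nm, using the median OD of three wells. CC50 is the concentration reducing OD540 of the mock-infected control by 50%.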

[4] = Selectivity index, ratio of CC50 for human MT4 cells to EC50 for HIV1 3B; assay type: toxicity, cell-based; settings: read-out: Ratio CC50/EC50
Summary of the method: (§2)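 Ratio CC50/EC50. CC50 comes from mock-infected MT-4 cells and EC50 from HIV-1 IIIB- or HIV-2 ROD-infected MT-4 cells, both from the same 5-day MTT plates.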

[5] = Selectivity index, ratio of CC50 for human MT4 cells to EC50 for HIV2 ROD; assay type: toxicity, cell-based; settings: read-out: Ratio CC50/EC50; summary of the method: as §2

| Structure (SMILES) | EC50 [1] [µM] | EC50 [2] [µM] | CC50 at 120 h [3] [µM] | selectivity ratio [4] | selectivity ratio [5] |
| --- | --- | --- | --- | --- | --- |
| Cc1cccc(NC(=O)CSc2snnc2-c2ccc(Br)cc2Br)c1C | 1.44 | > 241 | 241 | 166 | < 1 |
| Cc1ccc(NC(=O)CSc2snnc2-c2ccc(Br)cc2Br)cc1 | 1.52 | > 24 | 24 | 16 | < 1 |
| O=C(CSc1snnc1-c1ccc(Br)cc1Br)Nc1ccccn1 | 1.17 | > 42.4 | 42.4 | 36 | < 1 |
| Cc1cccc(C)c1NC(=O)CSc1snnc1-c1ccc(Br)cc1Br | > 199 | > 199 | ≥ 199 | < 1 | < 1 |
| O=C(CSc1snnc1-c1ccc(Br)cc1Br)Nc1cccnc1Cl | 0.0364 | > 240 | > 240 | > 6460 | ≥ 1 |
| O=C(CSc1snnc1-c1ccc(Br)cc1Br)Nc1ccccc1[N+](=O)[O-] | 0.04 | > 236 | > 236 | > 5840 | ≥ 1 |
| O=C(CSc1snnc1-c1ccc(Br)cc1Br)Nc1nccs1 | 4.53 | > 87.8 | 87.8 | 19 | < 1 |
| Cc1ccc(NC(=O)CSc2snnc2-c2ccc(Br)cc2Br)c(Br)c1 | 0.22 | > 216 | > 216 | > 958 | ≥ 1 |
| Cc1ccc(NC(=O)CSc2snnc2-c2ccc(Br)cc2Br)c([N+](=O)[O-])c1 | 0.079 | > 230 | > 230 | > 2930 | ≥ 1 |
| O=C(CSc1snnc1-c1ccc(Br)cc1Br)Nc1ccc(Cl)cc1 | 2.19 | > 23.3 | 23.3 | 11 | < 1 |
| Cc1ccccc1NC(=O)CSc1snnc1-c1ccc(Br)cc1Br | 0.52 | > 202 | 202 | 381 | < 1 |
| COC(=O)c1ccsc1NC(=O)CSc1snnc1-c1ccc(Br)cc1Br | 4.01 | > 228 | > 228 | > 57 | ≥ 1 |
| Cc1ccc2sc(NC(=O)CSc3snnc3-c3ccc(Br)cc3Br)nc2c1 | > 23.6 | > 23.6 | 23.6 | < 1 | < 1 |
| O=C(CSc1snnc1-c1ccc(Br)cc1Br)Nc1ccccc1Br | 0.12 | 172 | > 222 | > 1790 | > 1 |
| O=C(CSc1snnc1-c1ccc(Br)cc1Br)Nc1ccccc1 | 0.54 | > 24.8 | 24.8 | 47 | < 1 |
| CC(=O)c1ccc(NC(=O)CSc2snnc2-c2ccc(Br)cc2Br)c(Br)c1 | 0.058 | > 206 | > 206 | > 3550 | ≥ 1 |
| O=C(CSc1snnc1-c1ccc(Br)cc1Br)Nc1ccccc1Cl | 0.083 | ≥ 221 | > 241 | > 2900 | > 1 |
| O=C(CSc1snnc1-c1ccc(Br)cc1Br)Nc1ccccc1F | 0.14 | > 27.8 | ≥ 27.8 | > 195 | < 1 |
